Test system: U2OS
Assay: Multiplex assay against U2OS
Assay type: toxicity, cell-based
Conditions: human
In short: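 Per cents of healthy-nucleus cells form the tubulin, mitochondrial-mass and membrane-permeability phenotype values. Live cells were stained at seeding with Hoechst33342, BioTracker Green Microtubule Cytoskeleton Dye, MitoTracker Red and Annexin V Alexa Fluor 680. After compound addition they were imaged on a CQ1 microscope at 37°C and 5% CO2, and CellPathfinder machine-learning gating split them into Hoechst high-intensity objects or normal cells, normal cells into healthy, pyknosed or fragmented nuclei, and pyknosed cells into mitotic or apoptotic.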

[1] = 12 h, 1 µM, compound concentration 1 uM, replicate 1
[2] = 12 h, 1 µM, compound concentration 1 uM, replicate 2
[3] = 12 h, 10 µM, compound concentration 10 uM, replicate 1
[4] = 12 h, 10 µM, compound concentration 10 uM, replicate 2
[5] = 24 h, 1 µM, compound concentration 1 uM, replicate 1
[6] = 24 h, 1 µM, compound concentration 1 uM, replicate 2
[7] = 24 h, 10 µM, compound concentration 10 uM, replicate 1
[8] = 24 h, 10 µM, compound concentration 10 uM, replicate 2
[9] = 48 h, 1 µM, compound concentration 1 uM, replicate 1
[10] = 48 h, 1 µM, compound concentration 1 uM, replicate 2
[11] = 48 h, 10 µM, compound concentration 10 uM, replicate 1
[12] = 48 h, 10 µM, compound concentration 10 uM, replicate 2

## O=C(NCCO)c1cccc(-c2cc(Nc3ccc(OC(F)(F)F)cc3)ncn2)c1
[1]
  Population Apoptotic (%): 64%
  Population Fragmented Nuclei (%): 13%
  Population Healthy Nuclei (%): 72%
  Population Hoechst High Intensity Objects (%): 1%
  Population Membrane Permeable-Phenotype (%): 3%
  Population Mitochondria Different-Phenotype (%): 3%
  Population Mitotic Cells (%): 35%
  Population Normal (%): 98%
  Population Pyknosed Nuclei (%): 13%
  Population Tubulin-Different-Phenotype (%): 1%
  Total Cell Count: 213
[2]
  Population Apoptotic (%): 84%
  Population Fragmented Nuclei (%): 15%
  Population Healthy Nuclei (%): 73%
  Population Membrane Permeable-Phenotype (%): 4%
  Population Mitotic Cells (%): 15%
  Population Pyknosed Nuclei (%): 10%
  Population Tubulin-Different-Phenotype (%): 4%
  Total Cell Count: 128
[3]
  Population Apoptotic (%): 84%
  Population Fragmented Nuclei (%): 21%
  Population Healthy Nuclei (%): 66%
  Population Hoechst High Intensity Objects (%): 4%
  Population Membrane Permeable-Phenotype (%): 9%
  Population Mitochondria Different-Phenotype (%): 7%
  Population Mitotic Cells (%): 15%
  Population Normal (%): 95%
  Population Pyknosed Nuclei (%): 12%
  Population Tubulin-Different-Phenotype (%): 6%
  Total Cell Count: 274
[4]
  Population Apoptotic (%): 100%
  Population Fragmented Nuclei (%): 20%
  Population Healthy Nuclei (%): 68%
  Population Hoechst High Intensity Objects (%): 2%
  Population Mitochondria Different-Phenotype (%): 15%
  Population Mitotic Cells (%): 0%
  Population Normal (%): 97%
  Population Tubulin-Different-Phenotype (%): 3%
  Total Cell Count: 77
[5]
  Population Apoptotic (%): 70%
  Population Fragmented Nuclei (%): 16%
  Population Healthy Nuclei (%): 73%
  Population Hoechst High Intensity Objects (%): 1%
  Population Membrane Permeable-Phenotype (%): 3%
  Population Mitochondria Different-Phenotype (%): 3%
  Population Mitotic Cells (%): 29%
  Population Normal (%): 98%
  Population Pyknosed Nuclei (%): 9%
  Population Tubulin-Different-Phenotype (%): 2%
  Total Cell Count: 256
[6]
  Population Apoptotic (%): 86%
  Population Fragmented Nuclei (%): 20%
  Population Healthy Nuclei (%): 69%
  Population Membrane Permeable-Phenotype (%): 7%
  Population Mitochondria Different-Phenotype (%): 5%
  Population Mitotic Cells (%): 13%
  Population Tubulin-Different-Phenotype (%): 4%
  Total Cell Count: 156
[7]
  Population Apoptotic (%): 82%
  Population Fragmented Nuclei (%): 22%
  Population Healthy Nuclei (%): 64%
  Population Hoechst High Intensity Objects (%): 4%
  Population Membrane Permeable-Phenotype (%): 6%
  Population Mitochondria Different-Phenotype (%): 3%
  Population Mitotic Cells (%): 17%
  Population Normal (%): 95%
  Population Pyknosed Nuclei (%): 12%
  Population Tubulin-Different-Phenotype (%): 1%
  Total Cell Count: 344
[8]
  Population Apoptotic (%): 100%
  Population Fragmented Nuclei (%): 15%
  Population Healthy Nuclei (%): 78%
  Population Hoechst High Intensity Objects (%): 1%
  Population Membrane Permeable-Phenotype (%): 12%
  Population Mitochondria Different-Phenotype (%): 13%
  Population Mitotic Cells (%): 0%
  Population Normal (%): 98%
  Population Pyknosed Nuclei (%): 5%
  Population Tubulin-Different-Phenotype (%): 4%
  Total Cell Count: 96
[9]
  Population Apoptotic (%): 88%
  Population Fragmented Nuclei (%): 15%
  Population Healthy Nuclei (%): 75%
  Population Hoechst High Intensity Objects (%): 2%
  Population Membrane Permeable-Phenotype (%): 6%
  Population Mitochondria Different-Phenotype (%): 3%
  Population Mitotic Cells (%): 11%
  Population Normal (%): 97%
  Population Pyknosed Nuclei (%): 8%
  Population Tubulin-Different-Phenotype (%): 4%
  Total Cell Count: 417
[10]
  Population Apoptotic (%): 96%
  Population Fragmented Nuclei (%): 20%
  Population Healthy Nuclei (%): 65%
  Population Membrane Permeable-Phenotype (%): 9%
  Population Mitochondria Different-Phenotype (%): 4%
  Population Mitotic Cells (%): 3%
  Population Pyknosed Nuclei (%): 14%
  Population Tubulin-Different-Phenotype (%): 6%
  Total Cell Count: 206
[11]
  Population Apoptotic (%): 92%
  Population Fragmented Nuclei (%): 18%
  Population Healthy Nuclei (%): 72%
  Population Hoechst High Intensity Objects (%): 3%
  Population Membrane Permeable-Phenotype (%): 8%
  Population Mitochondria Different-Phenotype (%): 3%
  Population Mitotic Cells (%): 7%
  Population Normal (%): 96%
  Population Pyknosed Nuclei (%): 9%
  Population Tubulin-Different-Phenotype (%): 6%
  Total Cell Count: 473
[12]
  Population Apoptotic (%): 91%
  Population Fragmented Nuclei (%): 26%
  Population Healthy Nuclei (%): 64%
  Population Hoechst High Intensity Objects (%): 2%
  Population Membrane Permeable-Phenotype (%): 5%
  Population Mitochondria Different-Phenotype (%): 7%
  Population Mitotic Cells (%): 8%
  Population Normal (%): 97%
  Population Pyknosed Nuclei (%): 8%
  Population Tubulin-Different-Phenotype (%): 1%
  Total Cell Count: 143

Source: ChEMBL document CHEMBL5058577, “EUbOPEN Chemogenomics Library 2 (Multiplex)” (2022)
